PAFAH2 FP inh: PAFAH2 (human) inhibition. recombinant PAFAH2, FP-rhodamine activity probe, fluorescence polarization. Q99487. inhibition, % at 3.39 µM. 340,000 tested, 0.99% active. AID 492956;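 active = inhibition above the mean over all tested compounds plus 3 SD, cut at about 30% in these data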;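 note: inhibitors block probe labeling of enzyme so polarization drops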
Apaf-1 inh: human Apaf-1 inhibition. O14727. AID 489030. 330,000 tested, 0.71% active. reconstituted apoptosome caspase-3 activity, DEVD-Rh110 fluorescence. inhibition, % at 20 µM; active = inhibition of at least 40% at 20 µM
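Material: reconstituted apoptosome with Apaf-1, cytochrome c, caspase-9, procaspase-3, dATP; medium: pH 7.5 Hepes buffer with CHAPS, BSA, DTT; also added: cytochrome c and DEVD-Rh110 substrate; timing: 30 min plus 50 min, RT; signal: Rh110 fluorescence intensity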
PREPL inhibitor: inhibits the human prolyl oligopeptidase-like enzyme; Q4J6C6; recombinant PREPL, fluorescence polarization activity-based probe; inhibition, % at 5.96 µM; 320,000 tested, 0.68% active; in the data active = inhibition above about 43%
PAFAH1B2 FP inh: inhibitors of human PAFAH1B2. recombinant PAFAH1B2, FP-rhodamine activity probe, fluorescence polarization. inhibition, % at 3.39 µM. 340,000 tested, 1.2% active;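 active = inhibition above the mean of all tested compounds plus 3 SD, cut at about 24% in these data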
Target sequence (P68402 whole entry, looked up): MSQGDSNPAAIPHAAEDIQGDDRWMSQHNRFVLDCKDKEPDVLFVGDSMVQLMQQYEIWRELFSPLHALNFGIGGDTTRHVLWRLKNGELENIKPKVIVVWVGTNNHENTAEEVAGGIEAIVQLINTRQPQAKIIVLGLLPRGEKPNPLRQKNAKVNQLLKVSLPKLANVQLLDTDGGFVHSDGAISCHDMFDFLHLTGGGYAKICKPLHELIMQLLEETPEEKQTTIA
pPAFAH FP inh: pPAFAH (human) enzyme inhibition. Q13093. recombinant pPAFAH, FP-rhodamine probe fluorescence polarization. inhibition, % at 3.39 µM. 330,000 tested, 1.5% active;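 active = inhibition above the mean inhibition across the screen plus 3 SD, cut at about 25% in these data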;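 note: inhibitors block binding of the rhodamine activity-based probe so polarization drops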
Target sequence (Q13093 whole entry, looked up): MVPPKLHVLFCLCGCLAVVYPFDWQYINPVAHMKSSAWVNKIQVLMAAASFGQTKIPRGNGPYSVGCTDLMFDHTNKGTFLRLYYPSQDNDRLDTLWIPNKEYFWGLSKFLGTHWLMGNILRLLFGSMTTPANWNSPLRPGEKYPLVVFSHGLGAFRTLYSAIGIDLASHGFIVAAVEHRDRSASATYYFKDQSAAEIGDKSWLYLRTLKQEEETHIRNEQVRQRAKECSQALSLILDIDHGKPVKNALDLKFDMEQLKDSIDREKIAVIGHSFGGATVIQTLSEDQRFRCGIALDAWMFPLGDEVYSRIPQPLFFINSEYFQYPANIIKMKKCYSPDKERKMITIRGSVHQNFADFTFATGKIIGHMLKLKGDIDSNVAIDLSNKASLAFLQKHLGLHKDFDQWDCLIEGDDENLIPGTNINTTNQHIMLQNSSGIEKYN
PAFAH1B3 inh: blocks human PAF acetylhydrolase 1B catalytic subunit 3; recombinant PAFAH1B3, FP-rhodamine probe, fluorescence polarization; inhibition, % at 3.39 µM; 340,000 tested, 0.28% active;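 active = inhibition above the screen-wide average of all tested compounds plus 3 SD, cut at about 25% in these data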
pPAFAH confirm: confirmation of human plasma PAF acetylhydrolase (pPAFAH) inhibitors. recombinant pPAFAH, FP-Rh probe fluorescence polarization. shares compounds with pPAFAH FP inh. inhibition, % at 3.39 µM. 2,300 tested, 72% active;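 active = mean inhibition of the triplicate above the hit cutoff set for the earlier primary screen, cut at about 25% in these data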
Of the large screens only hits and unclear results are named; the others gave an inactive call (follow-up assays come after a bar, where shown). Rows were chosen to be rich in hits. Some 3.5% of all compounds tested hit in one or more screens of this group.

O=C1C(Cl)=C(N2CCCC2)C(=O)N1c1ccccc1F	none
CC/C=C\C/C=C\C/C=C\CCCCCCCC(=O)O	none
CC(=O)c1ccc(N2CCN(C(=S)NCCCN(C)C)CC2)cc1	none
O=C(Nc1nc(-c2ccco2)c(-c2ccco2)s1)C1CC(=O)N(c2ccc3c(c2)OCCO3)C1 (centres undefined)	pPAFAH FP inh 47 | pPAFAH confirm 41
COc1cccc(NC(=O)CSc2nnc(-c3ccco3)c(-c3ccco3)n2)c1	pPAFAH FP inh 41 | pPAFAH confirm inactive
CCCCNc1c2c3c(cccc3n(C)c1=O)C(=O)c1ccccc1-2	PAFAH2 FP inh 75, PAFAH1B2 FP inh 53, pPAFAH FP inh 43, PAFAH1B3 inh 63 | pPAFAH confirm 48
CCNc1ccc(Br)cc(C(=O)/C=C/c2ccc(Cl)cc2)c1=O	pPAFAH FP inh 53 | pPAFAH confirm 27
O=C(c1ccccc1)N1N=C(C(F)(F)F)CC1(O)c1ccc(F)cc1 (centres undefined)	none
Cc1cc2[nH]c(=O)c(=O)[nH]c2cc1S(=O)(=O)N1CCN(c2ccccc2)CC1	none
O=C1CC(=O)Nc2cc(S(=O)(=O)NCc3cccs3)ccc2N1	pPAFAH FP inh 65 | pPAFAH confirm inactive
COc1ccc(NC(=O)c2c(F)cccc2F)cc1S(=O)(=O)Nc1ccc(Br)cc1	pPAFAH FP inh 36 | pPAFAH confirm 28
COc1cccc(N=Nc2ccc3cccnc3c2O)c1	pPAFAH FP inh 58 | pPAFAH confirm 33
CN1C(=O)c2cccc(NCCCN3C(=O)c4ccccc4C3=O)c2C1=O	none
Cc1cccc(OCC(=O)NCc2ccc(F)cc2)c1	none
COCCN=C1Sc2nc3ccc(C)cc3cc2CN1Cc1ccco1	pPAFAH FP inh 64 | pPAFAH confirm 51
CNc1ccc(Br)cc(C(=O)/C=C/c2cccc(OC)c2)c1=O	pPAFAH FP inh 36 | pPAFAH confirm inactive
CCOc1cc(/C=C(\C#N)c2[nH]nc(N)c2C#N)ccc1O	PREPL inhibitor 52, pPAFAH FP inh 37 | pPAFAH confirm inactive
COC(=O)[C@@H](NC(=O)N1CCN(C(=O)C2COc3ccccc3O2)CC1)C(C)C (some centres undefined)	none
CCOc1ccc(NC(=O)CSc2nc3[nH]ncc3c(=O)n2-c2ccccc2OC)cc1	pPAFAH FP inh 40 | pPAFAH confirm inactive
COc1ccc(C(=O)NCCS(=O)(=O)NCc2ccc3c(c2)OCO3)cc1	pPAFAH FP inh 39 | pPAFAH confirm inactive
Oc1cccc(/C=N/NC(=S)NCCN2CCOCC2)c1O	pPAFAH FP inh 41 | pPAFAH confirm inactive
CS(=O)(=O)Nc1ccc(N2CCN(c3ccc(C(F)(F)F)cn3)CC2)nc1	none
COc1ccc(OC)c(NC(=O)c2cc3c(Cl)nc4ccccc4c3s2)c1	none
COc1ccc(NS(=O)(=O)c2cc(NC(=O)c3ccccn3)ccc2OC)cc1Br	none
CCC1Cc2c(nc(N)c3c(N)nc(N4CCCCC4)c(C#N)c23)O1 (centres undefined)	none
O=C(Nc1cccc(-c2csc(Nc3ccc(Cl)cc3)n2)c1)c1cc([N+](=O)[O-])cc(C(F)(F)F)c1	PAFAH2 FP inh 52, PAFAH1B2 FP inh 39, pPAFAH FP inh 41, PAFAH1B3 inh 49 | pPAFAH confirm inactive
COc1ccc(NS(=O)(=O)c2ccc(O)c(NC(=O)c3cc4c(C)nn(-c5ccc(F)cc5)c4s3)c2)cc1	pPAFAH FP inh 36 | pPAFAH confirm 29
Cc1ccc2c(CC(=O)NCC3COc4ccccc4O3)coc2c1 (centres undefined)	pPAFAH FP inh 37 | pPAFAH confirm inactive
CSc1ccc(/C=C2\C(=N)N3N=C(CC(=O)N4CCCCC4)SC3=NC2=O)cc1	none
O=[N+]([O-])c1cc(Br)cc(C=Nc2ccc3c(c2)OCO3)c1O	pPAFAH FP inh 41 | pPAFAH confirm 52
Cn1cc(Cl)c(C(=O)Nc2cnn(Cc3ccc(F)cc3)c2)n1	none
C/C(CC(=O)Nc1ccc2ccccc2c1)=N\NC(=O)c1ccc(O)c(O)c1	pPAFAH FP inh 54 | pPAFAH confirm 55
Cc1ccsc1C(=O)NCc1ccc(Cl)cc1	none (no result: PAFAH2 FP inh, PAFAH1B2 FP inh, PAFAH1B3 inh)
COc1ccc(C(=O)NC(=S)N(CCC(C)C)c2c(N)n(Cc3ccccc3)c(=O)[nH]c2=O)cc1	none
CC(C)Oc1ccc(CNCCC2(C(C)C)CCOC(C)(C)C2)cc1 (centres undefined)	pPAFAH FP inh 57 | pPAFAH confirm inactive
O=C(Nc1ccccc1C(=O)O)C1=NN=CC1	none
O=C(NCCCn1ccnc1)c1ccc(N2CCCCCC2)c([N+](=O)[O-])c1	none
N=C1SC(c2ccccc2)C(=O)N1c1ncc(Cc2ccccc2)s1 (centres undefined)	PAFAH1B2 FP inh 34, pPAFAH FP inh 39 | pPAFAH confirm 44
O=C(O)CN1C(=O)/C(=C\c2cc(Br)ccc2OCc2ccc([N+](=O)[O-])cc2)SC1=S	pPAFAH FP inh 59 | pPAFAH confirm 58
CCCCOc1ccc(C(=O)NCC(=O)NCC(c2ccco2)N2CCCCC2)cc1 (centres undefined)	none
CC(C)c1ccc(NC(=O)CN2CCN(C(=O)C3CCCO3)CC2)cc1 (centres undefined)	none
O=C1c2nccnc2C(=O)N1Cc1ccccc1	none (no result: Apaf-1 inh, PREPL inhibitor, pPAFAH FP inh)
CCN1CCN(c2nc3c(C)cccn3c(=O)c2C=C(C#N)C#N)CC1	none (no result: PREPL inhibitor, pPAFAH FP inh)
Cc1nn(-c2ccccc2)c(/N=C/c2ccccc2O)c1-c1ccccc1	pPAFAH FP inh 35 | pPAFAH confirm inactive
COc1cc([N+](=O)[O-])cc(/C=N/NC(=O)c2cc(C)nc3ccccc23)c1O	none
COc1cc(NC(=O)Cc2ccccc2)c(C(=O)O)cc1OC	none
Cc1ccc(NS(=O)(=O)c2cccc(C(=O)N/N=C/c3c(C)nn(-c4ccccc4)c3N3CCCC3)c2)c(C)c1	pPAFAH FP inh 58 | pPAFAH confirm 35
